Data set [1] in a line: Drug uptake in nucleus of C57BL/6J mouse liver at 3 mg/kg, sc after 24 hrs by confocal microscopic analysis. It is filed as ADME, organism-based. To be noted: in vivo. Set-up: dose 3 mg/kg, route subcutaneous. The method in brief:
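Male C57BL/6J mice, 2 per group, injected with 50 nmol (~3 mg/kg) of fluorescein-conjugated polyamide and sacrificed 24 h later. Liver fixed in 10% formalin for 48 h, cryoprotected in 15% then 30% sucrose, and frozen. Nuclear fluorescence assessed by confocal microscopy in 10 μm sections.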

The nature of data set [2]: Drug uptake in human LNCAP cell nucleus at 2 uM after 24 hrs by confocal microscopic analysis. It is filed as ADME, cell-based. The method in brief:
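LNCaP cells incubated 24 h with 2 μM of the fluorescein-conjugated polyamide. Nuclear localization imaged by confocal microscopy.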

The next data set has as its system Mus musculus. Description: Acute toxicity in C57BL/6J mouse assessed as weight loss at 10 mg/kg, sc after 9 days. It is filed as organism-based. Set-up: dose 10 mg/kg, route subcutaneous. To be noted: in vivo, 216 h. The method in brief:
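Male C57BL/6J mice, 8 weeks old, were acclimated 3 days and then given a single sc injection of 1, 3 or 10 mg/kg in 25% DMSO/saline vehicle (up to 200 μL), n = 4 per group. Weight, behaviour and appearance were monitored daily for 9 days before sacrifice. The humane end point was visible duress or weight loss over 15% of the original.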

Among the data in ChEMBL document CHEMBL2429803, “Animal toxicity of hairpin pyrrole-imidazole polyamides varies with the turn unit” (J Med Chem, 2013) are Drug uptake and Activity values, retold here.

Molecules are shown by their SMILES.

In the case of `CC(=O)N[C@H](CCNC(=O)c1cc(NC(=O)c2cc(NC(=O)c3cc(NC(=O)c4nccn4C)cn3C)cn2C)cn1C)C(=O)Nc1cn(C)c(C(=O)Nc2cc(C(=O)Nc3cc(C(=O)Nc4cc(C(=O)NCCCN(C)CCCNC(=S)Nc5ccc(-c6c7ccc(=O)cc-7oc7cc(O)ccc67)c(C(=O)O)c5)n(C)c4)n(C)c3)n(C)c2)n1`, the Drug uptake result in data set [1] and in data set [2] was “Active” each time. As for `CN(CCCNC(=O)c1cc(NC(=O)c2cc(NC(=O)c3cc(NC(=O)c4nc(NC(=O)[C@H](N)CCNC(=O)c5cc(NC(=O)c6cc(NC(=O)c7cc(NC(=O)c8nccn8C)cn7C)cn6C)cn5C)cn4C)cn3C)cn2C)cn1C)CCCNC(=S)Nc1ccc(-c2c3ccc(=O)cc-3oc3cc(O)ccc23)c(C(=O)O)c1`, the Drug uptake result in data set [2] is “Active”. For the compound `Cn1cc2cc1C(=O)NCCCC(=O)Nc1cn(C)c(n1)C(=O)Nc1cc(n(C)c1)C(=O)Nc1cc(n(C)c1)C(=O)Nc1cc(n(C)c1)C(=O)NCC[C@@H](N)C(=O)Nc1cn(C)c(n1)C(=O)Nc1cc(n(C)c1)C(=O)Nc1cc(n(C)c1)C(=O)N2`, the Activity entry with Mus musculus is on record as “Non-toxic”. In the case of `CC(=O)N[C@@H](CNC(=O)c1cc(NC(=O)c2cc(NC(=O)c3cc(NC(=O)c4nccn4C)cn3C)cn2C)cn1C)CC(=O)Nc1cn(C)c(C(=O)Nc2cc(C(=O)Nc3cc(C(=O)Nc4cc(C(=O)NCCCN(C)CCCNC(=S)Nc5ccc(-c6c7ccc(=O)cc-7oc7cc(O)ccc67)c(C(=O)O)c5)n(C)c4)n(C)c3)n(C)c2)n1`, the Drug uptake entry in data set [1] is given as “Active”.
